Measured values taken from ChEMBL document CHEMBL1143851, “Antimicrobial susceptibilities of Peptostreptococcus anaerobius and the newly described Peptostreptococcus stomatis isolated from various human sources” (2007).
Converted amounts (≈) assume the structure as drawn.

What was measured:
[1] = test system: Peptostreptococcus anaerobius; experiment: Antibacterial activity against Peptostreptococcus anaerobius; assay type: functional
In short: (§1)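 Clinical isolates (1985–2005) revived from −70°C stocks and subcultured on brucella blood agar. Etest MICs: 48-h anaerobic growth on prereduced brucella and fastidious anaerobe agars (5% defibrinated sheep blood, hemin, vitamin K1) suspended in 0.9% NaCl to 1–2 McFarland, spread on fresh plates of both media; incubated anaerobically at 37°C for 48 h (72 h for slow growers).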

[2] = test system: Peptostreptococcus stomatis; experiment: Antibacterial activity against Peptostreptococcus stomatis; assay type: functional; in short: as §1

| MIC50 [1] | MIC90 [1] | MIC50 [2] | MIC90 [2] | SMILES |
| --- | --- | --- | --- | --- |
| 0.19 µg/mL (≈ 0.447 µM) | 0.75 µg/mL (≈ 1.76 µM) | < 0.016 µg/mL | 0.016 µg/mL (≈ 0.0376 µM) | CCC[C@@H]1C[C@@H](C(=O)N[C@@H]([C@H]2O[C@H](SC)[C@H](O)[C@@H](O)[C@H]2O)[C@H](C)Cl)N(C)C1 [CLINDAMYCIN] |
| 0.25 µg/mL (≈ 0.526 µM) | 0.38 µg/mL (≈ 0.799 µM) | 0.047 µg/mL (≈ 0.0988 µM) | 0.19 µg/mL (≈ 0.4 µM) | C[C@@H](O)[C@H]1C(=O)N2C(C(=O)O)=C(S[C@@H]3CN[C@H](C(=O)Nc4cccc(C(=O)O)c4)C3)[C@H](C)[C@H]12 [ERTAPENEM] |
| 0.125 µg/mL (≈ 0.342 µM) | 0.38 µg/mL (≈ 1.04 µM) | < 0.016 µg/mL | 0.094 µg/mL (≈ 0.257 µM) | CC1(C)S[C@@H]2[C@H](NC(=O)[C@H](N)c3ccc(O)cc3)C(=O)N2[C@H]1C(=O)O [AMOXICILLIN] |
| 0.125 µg/mL (≈ 0.311 µM) | 0.125 µg/mL (≈ 0.311 µM) | 0.094 µg/mL (≈ 0.234 µM) | 0.125 µg/mL (≈ 0.311 µM) | COc1c(N2C[C@@H]3CCCN[C@@H]3C2)c(F)cc2c(=O)c(C(=O)O)cn(C3CC3)c12 [MOXIFLOXACIN] |
| 0.38 µg/mL (≈ 0.889 µM) | 0.75 µg/mL (≈ 1.75 µM) | 0.064 µg/mL (≈ 0.15 µM) | 0.38 µg/mL (≈ 0.889 µM) | CO[C@@]1(NC(=O)Cc2cccs2)C(=O)N2C(C(=O)O)=C(COC(N)=O)CS[C@@H]21 [CEFOXITIN] |
| 0.5 µg/mL (≈ 0.668 µM) | 1 µg/mL (≈ 1.34 µM) | 0.19 µg/mL (≈ 0.254 µM) | 0.75 µg/mL (≈ 1 µM) | CC[C@H]1OC(=O)[C@H](C)[C@@H](O[C@H]2C[C@@](C)(OC)[C@@H](O)[C@H](C)O2)[C@H](C)[C@@H](O[C@@H]2O[C@H](C)C[C@H](N(C)C)[C@H]2O)[C@](C)(O)C[C@@H](C)CN(C)[C@H](C)[C@@H](O)[C@]1(C)O [AZITHROMYCIN] |
| 0.094 µg/mL (≈ 0.549 µM) | 0.19 µg/mL (≈ 1.11 µM) | < 0.016 µg/mL | 0.047 µg/mL (≈ 0.275 µM) | Cc1ncc([N+](=O)[O-])n1CCO [METRONIDAZOLE] |
